Assay results reported in ChEMBL document CHEMBL4414551, “Design, Synthesis, and Biological Evaluation of Substituted 4,6-Dihydrospiro[[1,2,3]triazolo[4,5-b]pyridine-7,3'-indoline]-2',5(3H)-dione Analogues as Potent NS4B Inhibitors for the Treatment of Dengue Virus Infection” (J Med Chem, 2019).

Experiments:
dengue virus type 2 = test: Antiviral activity against Dengue virus 2 NGC infected in human HuH7 replicon cells expressing Renilla luciferase and neomycin-resistance genes assessed as reduction in viral replication incubated for 48 hrs by luciferase reporter replicon-based assay; format: functional, organism-based; details: Huh-7, 48 h
Method in brief: (§1)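 Huh7 cells stably carrying a Renilla luciferase/neomycin-resistance replicon (DENV-1 WestPac, DENV-2 NGC, DENV-3 D3MY05-34640 or DENV-4 D4MY01-22713). Cells seeded at 10k per well and incubated overnight at 37 °C, 5% CO2. Then exposed to 2-fold serial compound dilutions for 48 h, in duplicate. Luciferase read with a live-cell substrate. EC50 from four-parameter logistic fit.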

dengue virus type 4 = test: Antiviral activity against Dengue virus 4 D4MY01-22713 infected in human HuH7 replicon cells expressing Renilla luciferase and neomycin-resistance genes assessed as reduction in viral replication incubated for 48 hrs by luciferase reporter replicon-based assay; format: functional, organism-based; details: D4MY01-22713, Huh-7, 48 h; method in brief: as §1
dengue virus type 3 = test: Antiviral activity against Dengue virus 3 D3MY05-34640 infected in human HuH7 replicon cells expressing Renilla luciferase and neomycin-resistance genes assessed as reduction in viral replication incubated for 48 hrs by luciferase reporter replicon-based assay; format: functional, organism-based; details: D3MY05-34640, Huh-7, 48 h; method in brief: as §1
[1] = Cytotoxicity in human HuH7 replicon cells infected with Dengue virus 2 NGC assessed as reduction in cell viability incubated for 48 hrs by Cell-titer-Glo reagent based assay; design: species or system Huh-7
Method in brief: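 Huh7 cells or Huh7 replicon cells plated, then held at 37 °C with 5% CO₂ overnight. Exposed to 2-fold serial compound dilutions for 48 h, in duplicate. Viability read with CellTiter-Glo and normalized to 0.45% DMSO wells set at 100%. CC50 from four-parameter logistic fit.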

dengue virus type 1 = test: Antiviral activity against Dengue virus 1 WestPac infected in human HuH7 replicon cells expressing Renilla luciferase and neomycin-resistance genes assessed as reduction in viral replication incubated for 48 hrs by luciferase reporter replicon-based assay; format: functional, organism-based; details: Huh-7, 48 h; method in brief: as §1

Row | Structure (SMILES) | EC50 (dengue virus type 2) [µM] | EC50 (dengue virus type 4) [µM] | EC50 (dengue virus type 3) [µM] | CC50 at 48 h [1] [µM] | EC50 (dengue virus type 1) [µM]
1 | COC(=O)CN1C(=O)C[C@]2(C(=O)Nc3ccc(Cl)cc32)c2nnn([C@@H](C)c3ccc(Cl)cc3)c21 | > 10 | > 10 | 2.7 | > 10 | > 10
2 | C[C@@H](c1ccc(Cl)cc1)n1nnc2c1NC(=O)C[C@]21C(=O)N(CCCCCCN(C)C)c2ccc(Cl)cc21 | 0.9 | > 5 | 0.066 | > 10 | 1.5
3 | C[C@@H](c1ccc(Cl)cc1)n1nnc2c1NC(=O)C[C@]21C(=O)N(CCCCN2CCCCC2)c2ccc(Cl)cc21 | 0.35 | > 5 | 0.078 | > 10 | > 5
4 | C[C@@H](c1ccc(Cl)cc1)n1nnc2c1NC(=O)C[C@]21C(=O)N(CCF)c2ccc(Cl)cc21 | 0.038 | > 5 | 0.009 | > 10 | > 5
5 | CC(C)N1C(=O)[C@]2(CC(=O)N(C(C)C)c3c2nnn3[C@@H](C)c2ccc(Cl)cc2)c2cc(Cl)ccc21 | > 10 | 3 | 1.5 | > 10 | 3.8
6 | CCCN1C(=O)[C@]2(CC(=O)Nc3c2nnn3[C@@H](C)c2ccc(Cl)cc2)c2cc(Cl)ccc21 | 0.071 | > 5 | 0.01 | > 10 | 1.9
7 | CC(C)N1C(=O)[C@]2(CC(=O)Nc3c2nnn3[C@@H](C)c2ccc(Cl)cc2)c2cc(Cl)ccc21 | 0.023 | > 5 | 0.009 | > 10 | 5.7
8 | C[C@@H](c1ccc(Cl)cc1)n1nnc2c1NC(=O)C[C@]21C(=O)N(Cc2cccc(F)c2)c2ccc(Cl)cc21 | 0.29 | > 5 | 0.051 | > 10 | 10
9 | C[C@@H](c1ccc(Cl)cc1)n1nnc2c1NC(=O)C[C@]21C(=O)N(CCCCCCCCCCN(C)C)c2ccc(Cl)cc21 | 3.5 | 3.5 | 0.098 | > 10 | 2.7
10 | COCOCCN1C(=O)[C@]2(CC(=O)Nc3c2nnn3[C@@H](C)c2ccc(Cl)cc2)c2cc(Cl)ccc21 | 0.092 | > 5 | 0.019 | > 10 | > 5
11 | CCCCCCN1C(=O)[C@]2(CC(=O)Nc3c2nnn3[C@@H](C)c2ccc(Cl)cc2)c2cc(Cl)ccc21 | 0.81 | > 5 | 0.14 | > 10 | 0.83
12 | C[C@@H](c1ccc(Cl)cc1)n1nnc2c1NC(=O)C[C@]21C(=O)N(Cc2ccc(F)cc2)c2ccc(Cl)cc21 | 0.16 | 10 | 0.048 | > 10 | 5
13 | Cc1ccc(CN2C(=O)[C@]3(CC(=O)Nc4c3nnn4[C@@H](C)c3ccc(Cl)cc3)c3cc(Cl)ccc32)cn1 | 0.15 | > 5 | 0.011 | > 10 | > 5
14 | C[C@@H](c1ccc(Cl)cc1)n1nnc2c1NC(=O)C[C@]21C(=O)N(CC(=O)O)c2ccc(Cl)cc21 | 2.4 | – | – | > 10 | –
15 | C[C@@H](c1ccc(Cl)cc1)n1nnc2c1NC(=O)C[C@]21C(=O)N(CCCN2CCCCC2)c2ccc(Cl)cc21 | 0.13 | > 5 | 0.012 | > 10 | > 5
16 | C[C@@H](c1ccc(Cl)cc1)n1nnc2c1NC(=O)C[C@]21C(=O)N(C)c2ccc(Cl)cc21 | 0.019 | > 5 | 0.004 | > 10 | > 5
